This is a sample that favours compounds with a hit; in the whole collection about 3.7% have one here.
Calpain2 inh: inhibitors of pig calpain II, primary screen, biochemical, fluorogenic peptide substrate, 1536-well; AID 1236, 2008; purified calpain II, 30 min; 220,000 tested, 0.37% active; inhibition, % at 16 µM;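 active = inhibition above about 50%, limit read from the data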
MDM2 E3 inh: MDM2-luciferase reporter signal enhancers, primary screen, MDM2 E3 ligase inhibitor project, cell-based, luminescence, 1536-well; cell-based MDM2 ubiquitination luciferase reporter, 2 h; 0 = plate control, 100 = twice control, blank-subtracted; E3 ubiquitin-protein ligase Mdm2 (Homo sapiens), Q00987; 210,000 tested, 0.11% active; signal enhancement, % at 5 µM;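 active = signal enhancement of 30% or more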;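 note: luminescence tracks abundance of the self-degrading MDM2-luciferase fusion protein; higher signal means inhibition of MDM2 E3 ligase activity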
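Test system: stable mammalian line carrying autodegrading MDM2–luciferase fusion reporter; quantity: 2000 cells in each well; times: 4 h cell settling then 2 h compound exposure, 37 °C; detection: luminescence with SteadyLite reagent, 15 min at room temperature; evaluation: percent signal gain over controls, blank-subtracted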
PKD1 kinase inh: inhibitors of human PKD1 kinase, biochemical, fluorescence polarization | AID 797, 2007 | inhibition, % (test concentration not listed) | 200,000 tested, 0.056% active | PKD1 kinase fluorescence polarization assay; in the data active = inhibition above about 50%
Arbovirus inh: antivirals against arbovirus infection, primary screen, cell-based, full library, 10K replicate subset; inhibition, % at 10 µM; AID 1251, 2008; 200,000 tested, 0.37% active; arbovirus infection cell-based antiviral screen; in the data active = inhibition above about 30%
Cl transport mod: KCC2 cotransporter modulators, thallium flux, primary screen, cell-based, HEK293 KCC2, FluoZin-2 fluorescence, MLSMR; 190,000 tested, 2.2% active; B-score of Tl+ flux slope (higher = more flux/activation; lower = inhibition) at 10 µM; KCC2 cells, thallium flux FluoZin-2 fluorescence;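 active = thallium flux slope and its plate-corrected score both differing from the plate sample mean at a set confidence after two filtering rounds, in either direction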;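 note: slope of fluorescence scaled to starting intensity during 10 to 20 s after thallium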
ROMK mod: ROMK potassium channel modulators, primary screen, cell-based, thallium flux, MLSMR library. ATP-sensitive inward rectifier potassium channel 1 (Homo sapiens), P48048. Tet-inducible ROMK, thallium flux fluorescence; actives lie on both sides. B-score at 10 µM. 130,000 tested, 2% active;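 active = signal ratio slope over the read window, or its plate-corrected B-score, at least 3 SD from the plate mean, either direction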;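 note: B-score of the F/F0 ratio slope over 7 to 12 s after thallium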
Target sequence (P48048 whole entry, looked up): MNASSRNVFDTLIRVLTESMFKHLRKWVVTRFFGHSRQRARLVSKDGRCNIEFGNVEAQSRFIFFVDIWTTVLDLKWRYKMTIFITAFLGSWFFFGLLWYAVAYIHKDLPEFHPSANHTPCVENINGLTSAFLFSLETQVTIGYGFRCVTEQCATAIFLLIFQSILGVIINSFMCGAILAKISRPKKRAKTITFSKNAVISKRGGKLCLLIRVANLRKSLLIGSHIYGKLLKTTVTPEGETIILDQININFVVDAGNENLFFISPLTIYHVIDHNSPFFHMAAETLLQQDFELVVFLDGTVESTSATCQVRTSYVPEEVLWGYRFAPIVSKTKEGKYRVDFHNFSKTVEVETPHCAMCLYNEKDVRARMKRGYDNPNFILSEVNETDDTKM
KCC2 secondary: KCC2 modulators in sodium-free buffer, confirmation, cell-based, HEK293 KCC2, thallium flux, secondary assay | 3,700 tested, 15% active | normalised thallium flux (F/F0 slope) at 10 µM | FluoZin2 fluorescence; hits give high values | shares compounds with Cl transport mod;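 active = thallium flux slope above the same plate's solvent-only control mean plus 3 SD; inconclusive = the two replicate wells disagree; inactive = no significant difference from solvent-only control wells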
KCC2 bumet counter: thallium flux persisting under bumetanide in KCC2 cells, confirmation, counter-screen for KCC2 modulator project, cell-based, HEK293 KCC2, FluoZin2, secondary assay 3; 3,700 tested, 49% active; HEK293-KCC2 + bumetanide/ouabain; hits give high values; shares compounds with Cl transport mod; normalized thallium flux at 10 µM;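 active = thallium entry rate above the same plate's blocked-transporter control wells by more than 3 SD; inconclusive = the two repeat wells disagree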;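 note: raw slope of fluorescence over initial fluorescence between 10 and 20 s after thallium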
KCC2 sec2: KCC2 modulators without ouabain present, confirmation, cell-based, HEK293 KCC2, thallium flux, FluoZin2, secondary assay 2 | shares compounds with Cl transport mod | thallium flux FluoZin2 fluorescence; actives lie on both sides; F/F0 rise rate, 10–20 s post-thallium | normalized thallium flux at 10 µM | 3,700 tested, 23% active;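 active = thallium flux slope more than 3 SD above or below the plate's solvent-only control mean, mostly below; inconclusive = the two repeat wells disagreed; inactive = no significant shift from solvent-only controls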
HEK counter1: thallium flux modulation in parental HEK cells, confirmation, counter-screen for KCC2 modulator project, cell-based, counterscreen 1. shares compounds with Cl transport mod. 3,700 tested, 46% active. HEK293 parental cells, thallium flux FluoZin2, ouabain; baseline-ratio fluorescence slope, 10–20 s after thallium. AID 1716, 2009. thallium flux rate (normalised fluorescence) at 10 µM;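 active = thallium flux rate significantly above the same plate's solvent-only control wells, beyond their mean plus 3 SD; inconclusive = the two replicate wells gave conflicting results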
KCC2 retest ouab: KCC2 inhibitors and activators, ouabain retest, confirmation, HEK-KCC2 cells | shares compounds with Cl transport mod | HEK293-KCC2, thallium flux FluoZin2 fluorescence; bidirectional: low = inhibitor, high = activator | raw Tl+ flux slope (below DMSO = inhibition, above = activation) at 10 µM | 3,700 tested, 48% active;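 active = thallium flux slope beyond 3 SD from same-plate DMSO control mean in most replicates, usually higher, sometimes lower; inconclusive = repeat tests gave conflicting results; inactive = no significant difference from controls in most replicates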;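 note: slope of initial-normalized fluorescence between seconds 10 and 20 after thallium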
HEK293 Tl flux2: native HEK Tl+ uptake effects, second counter-screen – HEK cells, counterscreen 2, counter-screen for KCC2 modulator project, confirmation; HEK293 parental, thallium flux FluoZin-2 fluorescence slope; thallium flux slope at 10 µM; 3,700 tested, 33% active; shares compounds with Cl transport mod;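 active = thallium flux slope above the same plate's solvent-control mean plus 3 SD in both duplicate wells; inconclusive = duplicate wells that disagreed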;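 note: run without ouabain in cells lacking the KCC2 cotransporter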
Each line names hits and unclear results; the compound was inactive in the other large screens (follow-up assays come after a bar, where shown).

COC(=O)CNC(=S)NC(=O)c1ccc(C(C)(C)C)cc1	Cl transport mod 6.3 | KCC2 secondary inactive | KCC2 bumet counter 0.015 | KCC2 sec2 inactive | HEK counter1 0.011 | KCC2 retest ouab inconclusive | HEK293 Tl flux2 inconclusive
CN1CCN(CCCC(=O)c2ccc(C3CCCC3)cc2)CC1	none
CNC(=S)/N=C/NOCc1c(Cl)cccc1Cl	none
CCCCCCCN1N=C(C)C(C(=O)c2ccccc2)C1=O (stereo unspecified)	Cl transport mod 3.14 | KCC2 secondary inactive | KCC2 bumet counter 0.0236 | KCC2 sec2 inconclusive | HEK counter1 0.0145 | KCC2 retest ouab 0.0298 | HEK293 Tl flux2 0.0174
NC(=O)Cn1nnc(-c2ccc(CN3CCCCC3)cc2)n1	none
CC(C)CCNC(=O)C(=O)Nc1ccccc1	none
CCOC(=O)CS(=O)(=O)c1nc(-c2ccc(F)cc2)cc(C(F)(F)F)n1	none (no result: ROMK mod)
O=C(NCc1ccco1)c1ccc(=O)[nH]n1	none (no result: Cl transport mod)
CC(C)NC(=S)N/N=C1\CCCCC1C1CCCCC1 (stereo unspecified)	none
O=C(c1ccc(COc2ccccc2Br)o1)N1CCCCCC1	none (no result: Cl transport mod) | KCC2 secondary inactive | KCC2 bumet counter 0.0033 | KCC2 sec2 inconclusive | HEK counter1 0.0063 | KCC2 retest ouab 0.016 | HEK293 Tl flux2 inconclusive
O=[N+]([O-])c1cccc(/C=N/NC2=NS(=O)(=O)c3ccccc32)c1	Cl transport mod -3.8 | KCC2 secondary inactive | KCC2 bumet counter inconclusive | KCC2 sec2 inactive | HEK counter1 inactive | KCC2 retest ouab inactive | HEK293 Tl flux2 inactive
CC(C)CCN1CCN(CC#Cc2ccccc2)CC1CCO (stereo unspecified)	none
CCOc1cc(CNn2nnnc2N)cc(Cl)c1OCC(=O)NC(C)(C)C	none (no result: ROMK mod) | KCC2 secondary inactive | KCC2 bumet counter inactive | KCC2 sec2 inactive | HEK counter1 inactive | KCC2 retest ouab inactive | HEK293 Tl flux2 inactive
O=C(Cn1c(-c2ccccc2)noc1=O)Nc1ccc(N2CCCCCC2)cc1	none (no result: Cl transport mod) | KCC2 secondary inactive | KCC2 bumet counter inactive | KCC2 sec2 inactive | HEK counter1 inactive | KCC2 retest ouab 0.0163 | HEK293 Tl flux2 inactive
